Consider nine compounds from ChEMBL document CHEMBL3860025, “Antiproliferative and Anti-inflammatory Withanolides from Physalis angulata” (J Nat Prod, 2016).

Assay [1] is described as follows: Antiproliferative activity against human C4-2B cells assessed as inhibition of cell viability after 48 hrs by MTT reduction assay. Format: functional, cell-based. The following applies: LNCaP C4-2B. In a few lines: (§1)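 Cells grown in RPMI-1640 or EMEM with 10% FBS at 37 °C under 5% CO2. Seeded at 1 × 10^4 cells/well for 12 h, then exposed to a range of compound concentrations for 48 h. Viability read by MTT reduction. 5-Fluorouracil was the positive control. Each assay was repeated three times, and IC50 reported as mean ± SD.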

Assay [2] in a line: Antiproliferative activity against human 22Rv1 cells assessed as inhibition of cell viability after 48 hrs by MTT reduction assay. It is filed as functional, cell-based, CWR22R. The note with it: 22Rv1, 48 h. In a few lines:
as §1

Assay [3] can be described thus: Antiproliferative activity against human 786-0 cells assessed as inhibition of cell viability after 48 hrs by MTT reduction assay. Format: functional, cell-based. The following applies: 786-0, 48 h. The method, boiled down: as §1
For orientation: Tetrazolium dyes change colour on reduction, which living cells bring about.

Assay [4] in a line: Antiproliferative activity against human A498 cells assessed as inhibition of cell viability after 48 hrs by MTT reduction assay. Format: functional, cell-based. The note with it: A498, 48 h. The method, boiled down:
as §1

A short description of assay [5]: Antiproliferative activity against human ACHN cells assessed as inhibition of cell viability after 48 hrs by MTT reduction assay. It is filed as functional, cell-based. In a few lines: as §1
The nature of assay [6]: Antiproliferative activity against human A375-S2 cells assessed as inhibition of cell viability after 48 hrs by MTT reduction assay. It is filed as functional, cell-based. The note with it: A375-S2, 48 h. The method, boiled down:
as §1

Assay [7] is described as follows: Antiinflammatory activity in mouse RAW264.7 cells assessed as inhibition of LPS-induced nitric oxide production after 24 hrs by Griess assay. It is filed as functional, cell-based. The note with it: RAW264.7, 24 h. The method, boiled down:
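RAW 264.7 macrophages seeded at 1 × 10^6 cells/well, then incubated 24 h at 37 °C with LPS (1 μg/mL), with or without test compounds. NO measured by Griess reagent (0.1% N-(1-naphthyl)ethylenediamine plus 1% sulfanilamide in 5% H3PO4), absorbance at 540 nm. NO concentration and inhibition rate calculated from a standard curve. Hydrocortisone served as positive control.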
(The Griess reaction detects nitrite, a stable product of nitric oxide.)

The structures appear in SMILES notation. pIC50: −log10 of the molar value. Bounds are passed on as bounds.

For `CC(=O)O[C@H]1C=C([C@H](C)[C@H]2CC(C)=C(C)C(=O)O2)[C@@]2(C)CC[C@H]3[C@@H](C[C@@H](O)[C@@]4(O)CC=CC(=O)[C@]34C)[C@]12O`, the negative-log IC50 (pIC50) in assay [1], in assay [2], in assay [3], in assay [4], in assay [5] and in assay [6] was less than 5.00 throughout. Also, the pIC50 in assay [7] is 4.19.
With `CC1=C(C)C(=O)O[C@@H]([C@](C)(O)[C@H]2C[C@H](O)[C@H]3[C@@H]4C[C@@H](O)[C@@]5(O)CC=CC(=O)[C@]5(C)[C@H]4CC[C@@]32C)C1`, the pIC50 in assay [1], in assay [2], in assay [3], in assay [4], in assay [5] and in assay [6] was less than 5.00 in each case. Further, the pIC50 in assay [7] is 4.14.
As for `CC(=O)O[C@H]1[C@@H]2O[C@]2([C@H](C)[C@H]2CC(C)=C(C)C(=O)O2)[C@@]2(C)CC[C@H]3[C@@H](C[C@@H](O)[C@@]4(Cl)CC=CC(=O)[C@]34C)[C@@]12O`, the pIC50 in assay [1] was 5.97; in assay [2], 5.64; in assay [3] it was 6.16; in assay [4], 6.28; in assay [5], 6.11; in assay [6], 5.30. Besides, the pIC50 in assay [7] is 5.85.
Regarding `CO[C@@H]1CC(=O)[C@]2(C)[C@H]3CC[C@@]4(C)[C@@](O)([C@@H]3C[C@H]3O[C@]32C1)[C@@H](OC(C)=O)[C@@H]1O[C@@]14[C@H](C)[C@H]1CC(C)=C(C)C(=O)O1`, the pIC50 was 5.67 in assay [1]; 5.93 in assay [2]; 5.66 in assay [3]; less than 5.00 in assay [4]; less than 5.00 in assay [5]; less than 5.00 in assay [6]. In addition, the pIC50 in assay [7] is 5.45.
Regarding `CO[C@@H]1C=C([C@H](C)[C@H]2CC(C)=C(C)C(=O)O2)[C@@]2(C)CC[C@H]3[C@@H](C[C@@H](O)[C@@]4(O)CC=CC(=O)[C@]34C)[C@@]12O`, the pIC50 in assay [1], in assay [2], in assay [3], in assay [4], in assay [5] and in assay [6] was less than 5.00 in each case. The pIC50 in assay [7] is 4.73.
Regarding `CC1=C(C)C(=O)O[C@@H]([C@@H](C)C2=C[C@H](O)[C@]3(O)[C@@H]4C[C@@H](O)[C@@]5(O)CC=CC(=O)[C@]5(C)[C@H]4CC[C@]23C)C1`, the negative-log IC50 (pIC50) in assay [1], in assay [2], in assay [3], in assay [4], in assay [5] and in assay [6] was less than 5.00 throughout. Further, the pIC50 in assay [7] was 4.44.
On to `CC1=C(C)C(=O)O[C@@H]([C@@H](C)C2=C[C@@H](O)[C@]3(O)[C@@H]4C[C@@H](O)[C@@]5(O)CC=CC(=O)[C@]5(C)[C@H]4CC[C@]23C)C1`, for which the pIC50 in assay [1], in assay [2], in assay [3], in assay [4], in assay [5] and in assay [6] was less than 5.00 throughout. Besides, the pIC50 in assay [7] is 4.42.
For `CO[C@H]1C=C([C@H](C)[C@H]2CC(C)=C(C)C(=O)O2)[C@@]2(C)CC[C@H]3[C@@H](C[C@@H](O)[C@@]4(O)CC=CC(=O)[C@]34C)[C@@]12O`, the pIC50 in assay [1], in assay [2], in assay [3], in assay [4], in assay [5] and in assay [6] was less than 5.00 in each case. The negative logarithm of the IC50 (pIC50) in assay [7] was 4.94.
`CC1=C(C)C(=O)O[C@@H]([C@]2(C)OC(=O)[C@]34CC[C@H]5[C@@H](CC=C6CC=CC(=O)[C@@]65C)[C@@](O)(O3)[C@@H](O)C[C@H]24)C1`: the negative-log IC50 (pIC50) in assay [1], in assay [2], in assay [3], in assay [4], in assay [5] and in assay [6] was less than 5.00 each time. Further, in assay [7], the pIC50 is 4.59.

The term pIC50 denotes the negative decadic logarithm of the IC50, by convention in mol/L.
